Series [1] has as its system Staphylococcus aureus. Kind of series: Antibacterial activity against methicillin-resistant Staphylococcus aureus ATCC 15187 incubated for 24 hrs by Alamar blue staining based microdilution method. Type of series: functional. A general note: The colour change of resazurin is a common sign of viable cells or microbes.
The next series has as its system Escherichia coli. Kind of series: Antibacterial activity against Escherichia coli ATCC 25922 incubated for 24 hrs by Alamar blue staining based microdilution method. Type of series: functional.
Series [2] is described as follows: Cytotoxicity in human HepG2 cells incubated for 24 hrs by MTT assay. The format is toxicity, cell-based. The essentials:
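HepG2 cells, 1 × 10^4 per well in DMEM/10% FBS, 24 h attachment; compounds 200 to 0.19 μg ml−1 for 24 h at 37 °C, 5% CO2; MTT 2.5 mg ml−1 for 3 h, formazan in DMSO, OD 570 nm; doxorubicin 10 μM control.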

Series [3] deals with Staphylococcus aureus. Kind of series: Antibacterial activity against Staphylococcus aureus ATCC 29213 incubated for 24 hrs by Alamar blue staining based microdilution method. The format is functional.

These results are taken from ChEMBL document CHEMBL6182837, “Discovery and biological evaluation of nitrofuranyl-pyrazolopyrimidine hybrid conjugates as potent antimicrobial agents targeting Staphylococcus aureus and methicillin-resistant S. aureus” (RSC Med Chem, 2025).

Values after ≈ are worked out from the molar mass of the structure shown. Active and inactive are the calls of the source. The calls are words filed in the database; no cut-off is given here. Where only a bound is given, the exact number is not on record here.

Consider `CCCc1nn(C)c2c(Nc3ccc(Br)cc3)nc(-c3ccc([N+](=O)[O-])o3)nc12`, for which the MIC in the series on Staphylococcus aureus [1] and in the series on Staphylococcus aureus [3] was greater than 32 µg/mL in each case. In the series with Escherichia coli, the MIC (usually the least concentration at which growth counts as inhibited) is “inactive”. Further, the IC50 (in general, the concentration at which inhibition is half-maximal) at 24 h in series [2] is greater than 50 µg/mL.

Turning to `CCCc1nn(C)c2c(NCCO)nc(-c3ccc([N+](=O)[O-])o3)nc12`, the minimum inhibitory concentration (MIC) with Staphylococcus aureus [1] was 8 µg/mL (≈ 23.1 µM); in the series on Staphylococcus aureus [3], greater than 32 µg/mL. In addition, the MIC result with Escherichia coli is “inactive”. In series [2], this compound gave an IC50 at 24 h greater than 50 µg/mL.

On to `CCCc1nn(C)c2c(Nc3ccc(F)cc3)nc(-c3ccc([N+](=O)[O-])o3)nc12`, for which the MIC in the series on Staphylococcus aureus [1] is 0.25 µg/mL (≈ 0.631 µM); against Staphylococcus aureus [3], 8 µg/mL (≈ 20.2 µM). The MIC entry with Escherichia coli is “inactive”. In series [2], this compound gave an IC50 at 24 h greater than 50 µg/mL.

For `CCCc1nn(C)c2c(N3CCC(CCO)CC3)nc(-c3ccc([N+](=O)[O-])o3)nc12`, the MIC with Staphylococcus aureus [1] and in the series with Staphylococcus aureus [3] was greater than 32 µg/mL each time. The MIC result with Escherichia coli was “inactive”. In addition, in series [2], the IC50 at 24 h is greater than 50 µg/mL.

In the case of `CCCc1nn(C)c2c(N3CCCC3)nc(-c3ccc([N+](=O)[O-])o3)nc12`, the MIC against Staphylococcus aureus [1] and in the series on Staphylococcus aureus [3] was greater than 32 µg/mL throughout. The MIC entry in the series on Escherichia coli was “inactive”. The compound also came in with an IC50 at 24 h in series [2] greater than 50 µg/mL.

`CCCc1nn(C)c2c(Nc3ccc(C(F)(F)F)cc3)nc(-c3ccc([N+](=O)[O-])o3)nc12`: the MIC against Staphylococcus aureus [1] and against Staphylococcus aureus [3] was greater than 32 µg/mL in each case. For the same compound, in the series on Escherichia coli, the MIC result is “inactive”. The 50% inhibitory concentration (IC50) at 24 h in series [2] was greater than 50 µg/mL.

`CCCc1nn(C)c2c(N3CCN(C)CC3)nc(-c3ccc([N+](=O)[O-])o3)nc12`: the minimal inhibitory concentration (MIC) in the series with Staphylococcus aureus [1] and against Staphylococcus aureus [3] was greater than 32 µg/mL each time. Further, the MIC result in the series with Escherichia coli is “inactive”. Also, the IC50 at 24 h in series [2] is greater than 50 µg/mL.

As to `CCCc1nn(C)c2c(Nc3ccncc3)nc(-c3ccc([N+](=O)[O-])o3)nc12`, the MIC against Staphylococcus aureus [1] worked out at 4 µg/mL (≈ 10.5 µM); against Escherichia coli it was 4 µg/mL (≈ 10.5 µM); against Staphylococcus aureus [3], 0.5 µg/mL (≈ 1.32 µM). Moreover, the IC50 at 24 h in series [2] is greater than 50 µg/mL.

Take `CCCc1nn(C)c2c(NCCCN3CCOCC3)nc(-c3ccc([N+](=O)[O-])o3)nc12`: the MIC in the series on Staphylococcus aureus [1] and with Staphylococcus aureus [3] was greater than 32 µg/mL each time. In addition, in the series with Escherichia coli, the MIC entry was “inactive”. Further, in series [2], the IC50 at 24 h was greater than 50 µg/mL.

Turning to `CCCc1nn(C)c2c(NCc3ccncc3)nc(-c3ccc([N+](=O)[O-])o3)nc12`, the minimum inhibitory concentration (MIC) in the series with Staphylococcus aureus [1] and in the series on Staphylococcus aureus [3] was 1 µg/mL (≈ 2.54 µM) throughout. Moreover, in the series on Escherichia coli, the MIC entry was “inactive”. The compound further displayed an IC50 at 24 h in series [2] greater than 50 µg/mL.

With `CCCc1nn(C)c2c(Nc3cccc(F)c3)nc(-c3ccc([N+](=O)[O-])o3)nc12`, the MIC was 4 µg/mL (≈ 10.1 µM) against Staphylococcus aureus [1] and greater than 32 µg/mL against Staphylococcus aureus [3]. Further, in the series on Escherichia coli, the MIC entry was “inactive”. Moreover, the IC50 at 24 h in series [2] was found to be 38.9 µg/mL (≈ 98 µM).

For the compound `CCCc1nn(C)c2c(N3CCCCC3)nc(-c3ccc([N+](=O)[O-])o3)nc12`, the MIC in the series on Staphylococcus aureus [1] and in the series with Staphylococcus aureus [3] was greater than 32 µg/mL in each case. Also, the MIC entry in the series on Escherichia coli is “inactive”. The same compound gave an IC50 at 24 h in series [2] greater than 50 µg/mL.

On to `CCCc1nn(C)c2c(N3CCN(c4ccccc4O)CC3)nc(-c3ccc([N+](=O)[O-])o3)nc12`, for which the MIC against Staphylococcus aureus [1] and against Staphylococcus aureus [3] was greater than 32 µg/mL throughout. The MIC entry in the series on Escherichia coli is “inactive”. The compound further had an IC50 at 24 h in series [2] greater than 50 µg/mL.

As to `CCCc1nn(C)c2c(Nc3ccc(OC)cc3)nc(-c3ccc([N+](=O)[O-])o3)nc12`, the MIC against Staphylococcus aureus [1] and against Staphylococcus aureus [3] was greater than 32 µg/mL each time. For the same compound, the MIC entry in the series on Escherichia coli was “inactive”. The same compound displayed an IC50 at 24 h in series [2] greater than 50 µg/mL.

`CCCc1nn(C)c2c(N3CCC(c4ccccc4)CC3)nc(-c3ccc([N+](=O)[O-])o3)nc12`: the MIC in the series on Staphylococcus aureus [1] and against Staphylococcus aureus [3] was greater than 32 µg/mL in each case. In the series on Escherichia coli, the MIC result is “inactive”. The same compound showed an IC50 at 24 h in series [2] greater than 50 µg/mL.

On to `CCCc1nn(C)c2c(N3CCC(=O)CC3)nc(-c3ccc([N+](=O)[O-])o3)nc12`, for which the values for the MIC against Staphylococcus aureus [1] and in the series with Staphylococcus aureus [3] were 16 µg/mL (≈ 41.6 µM) and greater than 32 µg/mL, respectively. The MIC result in the series on Escherichia coli was “inactive”. In series [2], this compound gave an IC50 at 24 h greater than 50 µg/mL.

In the case of `CCCc1nn(C)c2c(=O)[nH]c(-c3ccc([N+](=O)[O-])o3)nc12`, the MIC in the series on Staphylococcus aureus [1] and with Staphylococcus aureus [3] was 8 µg/mL (≈ 26.4 µM) in each case. In addition, the MIC result in the series with Escherichia coli is “inactive”. In series [2], this compound displayed an IC50 at 24 h greater than 50 µg/mL.

`CCCc1nn(C)c2c(N3CCN(c4ccncc4)CC3)nc(-c3ccc([N+](=O)[O-])o3)nc12`: the MIC in the series on Staphylococcus aureus [1] was 0.25 µg/mL (≈ 0.557 µM); with Staphylococcus aureus [3], 1 µg/mL (≈ 2.23 µM). Further, the MIC result with Escherichia coli is “inactive”. This compound also gave an IC50 at 24 h in series [2] greater than 50 µg/mL.

For the compound `CCCc1nn(C)c2c(N3CCC(O)CC3)nc(-c3ccc([N+](=O)[O-])o3)nc12`, the MIC turned out to be 0.5 µg/mL (≈ 1.29 µM) in the series on Staphylococcus aureus [1] and 16 µg/mL (≈ 41.4 µM) against Staphylococcus aureus [3]. Further, the MIC result in the series on Escherichia coli was “inactive”. In series [2], this compound displayed an IC50 at 24 h greater than 50 µg/mL.

`CCCc1nn(C)c2c(NCCCCCO)nc(-c3ccc([N+](=O)[O-])o3)nc12`: the MIC against Staphylococcus aureus [1] came out at 0.5 µg/mL (≈ 1.29 µM); in the series with Staphylococcus aureus [3], 4 µg/mL (≈ 10.3 µM). In the series with Escherichia coli, the MIC result is “inactive”. In series [2], this compound gave an IC50 at 24 h of 38.1 µg/mL (≈ 98.1 µM).

Consider `CCCc1nn(C)c2c(N3CCC(CO)CC3)nc(-c3ccc([N+](=O)[O-])o3)nc12`, for which the MIC in the series with Staphylococcus aureus [1] and against Staphylococcus aureus [3] was greater than 32 µg/mL in each case. In the series on Escherichia coli, the MIC entry is “inactive”. In series [2], the IC50 at 24 h was greater than 50 µg/mL.

On to `CCCc1nn(C)c2c(NCCCCCCO)nc(-c3ccc([N+](=O)[O-])o3)nc12`, for which the figures for the MIC with Staphylococcus aureus [1] and with Staphylococcus aureus [3] were 2 µg/mL (≈ 4.97 µM) and 32 µg/mL (≈ 79.5 µM), respectively. In addition, the MIC entry with Escherichia coli was “inactive”. This compound showed an IC50 at 24 h in series [2] greater than 50 µg/mL.

On to `CCCc1nn(C)c2c(NC3CCOCC3)nc(-c3ccc([N+](=O)[O-])o3)nc12`, for which the MIC in the series with Staphylococcus aureus [1] and against Staphylococcus aureus [3] was greater than 32 µg/mL throughout. Moreover, in the series on Escherichia coli, the MIC entry was “inactive”. In series [2], this compound displayed an IC50 at 24 h greater than 50 µg/mL.

In the case of `CCCc1nn(C)c2c(NCCN3CCCCC3)nc(-c3ccc([N+](=O)[O-])o3)nc12`, the MIC in the series on Staphylococcus aureus [1] and in the series on Staphylococcus aureus [3] was greater than 32 µg/mL each time. For the same compound, the MIC result in the series on Escherichia coli is “inactive”. Further, the IC50 at 24 h in series [2] was greater than 50 µg/mL.

On to `CCCc1nn(C)c2c(NCc3cccnc3)nc(-c3ccc([N+](=O)[O-])o3)nc12`, for which the results for the MIC in the series on Staphylococcus aureus [1] and in the series with Staphylococcus aureus [3] were 4 µg/mL (≈ 10.2 µM) and 8 µg/mL (≈ 20.3 µM), respectively. Moreover, the MIC result in the series on Escherichia coli was “inactive”. Besides, the IC50 at 24 h in series [2] is greater than 50 µg/mL.

For the compound `CCCc1nn(C)c2c(N3CCOCC3)nc(-c3ccc([N+](=O)[O-])o3)nc12`, the MIC in the series on Staphylococcus aureus [1] and in the series on Staphylococcus aureus [3] was greater than 32 µg/mL throughout. Further, the MIC result with Escherichia coli was “inactive”. This compound had an IC50 at 24 h in series [2] greater than 50 µg/mL.

With `CCCc1nn(C)c2c(NCCN3CCOCC3)nc(-c3ccc([N+](=O)[O-])o3)nc12`, the MIC against Staphylococcus aureus [1] and against Staphylococcus aureus [3] was greater than 32 µg/mL each time. In addition, in the series on Escherichia coli, the MIC result is “inactive”. Besides, the IC50 at 24 h in series [2] is greater than 50 µg/mL.

As for `CCCc1nn(C)c2c(NCCCO)nc(-c3ccc([N+](=O)[O-])o3)nc12`, the MIC in the series on Staphylococcus aureus [1] came out at 2 µg/mL (≈ 5.55 µM); in the series with Staphylococcus aureus [3], 4 µg/mL (≈ 11.1 µM). Further, in the series with Escherichia coli, the MIC entry is “inactive”. The same compound displayed an IC50 at 24 h in series [2] greater than 50 µg/mL.

As for `CCCc1nn(C)c2c(N3CCN(c4cccc(O)c4)CC3)nc(-c3ccc([N+](=O)[O-])o3)nc12`, the MIC against Staphylococcus aureus [1] and against Staphylococcus aureus [3] was greater than 32 µg/mL throughout. Also, the MIC entry with Escherichia coli was “inactive”. The IC50 at 24 h in series [2] was greater than 50 µg/mL.

For `CCCc1nn(C)c2c(Nc3cccc(O)c3)nc(-c3ccc([N+](=O)[O-])o3)nc12`, the MIC came to 1 µg/mL (≈ 2.54 µM) against Staphylococcus aureus [1] and 4 µg/mL (≈ 10.1 µM) in the series with Staphylococcus aureus [3]. Besides, the MIC result in the series on Escherichia coli is “inactive”. The same compound came in with an IC50 at 24 h in series [2] greater than 50 µg/mL.
